Source: PubChem (SRMLSC)
The sample as a whole holds a higher share of hits than the screen did.
PTEN del growth: PTEN-deleted cell growth suppression; HCT116 PTEN-null viability, CellTiter-Glo, 60 h; active compounds read low; viability, % at 10 µM; actives 1.2% (n = 140,000); AID 827;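 active = viability at or below a set limit, 4 SD under the median of all tested compounds, cut at about 3.7% in these data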;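 note: PTEN knockout HCT116 line with beta catenin targeted HCT116 as companion control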
Lung fibro prol: blocks proliferation of human lung fibroblasts. LL 47 human lung fibroblast viability, ATP luminescence; active compounds read low. viability, % at 10 µM. actives 1.1% (n = 85,000). AID 719;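 active = viability at or below 50% in the single dose screen; inactive = viability above 50%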;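 note: compound exposure lasted 72 h before the ATP readout; 100% = median luminescence of untreated cell-only wells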
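Assay system: human lung fibroblast line LL 47, low passage. Input: 1,150 fibroblasts seeded per well. Times: overnight cell rest, 72 h compound treatment at 37 °C. Evaluation: % viability of median cell-only signal. Technique: luminescent ATP detection, CellTiter-Glo. Control set: cell-only wells, no compound.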
bCat KO growth: beta-catenin-lacking colon tumor cell growth suppression; viability, % at 10 µM; actives 1.5% (n = 140,000); HCT116 beta-catenin knockout viability, CellTiter-Glo, 60 h; active compounds read low; AID 818;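 active = viability at or under a set limit, the compound median less 4 SD, cut at about 6% in these data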;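 note: 0% = Hyamine 1622 control at 20 µM and 100% = untreated cell control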
HUVEC prolif 384: human endothelial cell proliferation inhibition | HUVEC proliferation, CellTiter-Glo luminescence, 72 h; active compounds read low | actives 1.1% (n = 86,000) | viability, % at 10 µM (by protocol) | AID 648;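 active = viability at or below 30%; inactive = viability above 30%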;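 note: 100% = median luminescence of DMSO-only cell control wells on each plate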
H69AR inhibit: blocks growth of human H69AR lung tumor cells; actives 6% (n = 85,000); AID 598; viability, % at 10 µM; H69AR lung tumor viability, ATP luminescence, 72 h; active compounds read low;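 active = viability at or below 40%; inactive = viability above 40%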;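 note: multidrug resistant small cell line overexpressing MRP-1 efflux transporter; 100% = mean luminescence of untreated control wells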
* marks the source's active call; other numbers are inactive results.

For Cn1c(=O)c2c(SCC(=O)N3CCCc4ccccc43)nc(CC(C)(C)C)nc2n(C)c1=O the results were PTEN del growth 4.4, Lung fibro prol 80.1, bCat KO growth 4.8*, HUVEC prolif 384 88.5 and H69AR inhibit 29.7*.
`CC(C)(C)c1nnc2sc(SCC(=O)N3CCCc4ccccc43)nn2c1=O` gave PTEN del growth 62.9, Lung fibro prol 77.6, bCat KO growth 60.7, HUVEC prolif 384 67.8 and H69AR inhibit 16.9*.
For COc1ccccc1NC(=S)N(Cc1ccco1)Cc1cc2cccc(C)c2[nH]c1=O the results were PTEN del growth 73.0 and bCat KO growth 89.5.
Screening Cc1cc(C)n(CC(O)CN2c3ccccc3Sc3ccccc32)n1 (stereo not drawn) returned PTEN del growth 66.0, Lung fibro prol 85.2, bCat KO growth 88.2, HUVEC prolif 384 60.2 and H69AR inhibit 75.0.
COc1cccc(OCC(=O)O/N=C(\N)c2ccc(OC)c(OC)c2)c1 was read as PTEN del growth 86.4 and bCat KO growth 85.8.
Screening Cc1cc(C)n(-c2nc3ccccc3c(=O)n2OCC(=O)OCc2ccccc2)n1 returned PTEN del growth 2.8*, Lung fibro prol 26.8*, bCat KO growth 4.7*, HUVEC prolif 384 59.9 and H69AR inhibit 9.8*.
`CC(C)n1cc(/C=C2\NC(=O)N(c3cccc(Cl)c3)C2=O)c2ccccc21` gave PTEN del growth 26.3, Lung fibro prol 89.0, bCat KO growth 30.1, HUVEC prolif 384 64.8 and H69AR inhibit 15.3*.
Screening COc1ccc(-n2c(N)c(C(=O)NCC3CCCO3)c3nc4ccccc4nc32)c(OC)c1 (stereo not drawn) returned PTEN del growth 46.3, Lung fibro prol 87.4, bCat KO growth 48.5, HUVEC prolif 384 66.7 and H69AR inhibit 39.5*.
Oc1c(C(c2cccs2)N2CCN(c3ccccc3)CC2)ccc2cccnc12 (stereo not drawn) was read as PTEN del growth 4.5 and bCat KO growth 3.0*.
For CCOc1cc(CNc2ccc3c(c2)CCC3)ccc1OC the results were PTEN del growth 88.8, Lung fibro prol 95.9, bCat KO growth 90.1, HUVEC prolif 384 96.8 and H69AR inhibit 98.8.
COc1ccccc1N(C)S(=O)(=O)c1ccc(C(=O)OCC(=O)NCCC2=CCCCC2)cc1 was read as PTEN del growth 88.9 and bCat KO growth 88.6.
For COc1ccc(OCCNC(=O)c2ccccc2OCC(=O)N2CCCCC2)cc1 the results were PTEN del growth 74.8, Lung fibro prol 92.1, bCat KO growth 79.0, HUVEC prolif 384 85.8 and H69AR inhibit 31.0*.
Cc1ccc2nc(N(CCCN(C)C)C(=O)c3ccc4c(c3)CCCC4)sc2c1 was read as PTEN del growth 1.0* and bCat KO growth 3.4*.
`CCOC(=O)c1cncc(C(=O)O)c1` gave PTEN del growth 102.6 and bCat KO growth 85.7.
`CCOc1ccc(C(=O)c2ccc(OCC)c(N)c2)cc1N` gave PTEN del growth 22.0, Lung fibro prol 89.9, bCat KO growth 14.4, HUVEC prolif 384 55.4 and H69AR inhibit 13.3*.
`NC(=O)SCC(=O)Nc1ccc(Cl)c(Cl)c1` gave PTEN del growth 1.4*, Lung fibro prol 95.5, bCat KO growth 1.1*, HUVEC prolif 384 65.3 and H69AR inhibit 11.1*.
Screening N#CC1=C(N)Oc2n[nH]c(-c3ccccc3)c2C1c1ccsc1 (stereo not drawn) returned PTEN del growth 96.8, Lung fibro prol 95.9, bCat KO growth 93.7, HUVEC prolif 384 75.9 and H69AR inhibit 84.0.
Screening Cc1nn2c(COc3ccc(NC(=O)c4ccccc4Cl)cc3)nnc2c2ccccc12 returned PTEN del growth 29.6 and bCat KO growth 25.1.
COc1cccc(C(=O)Nc2cccc(-c3nnc(-c4ccccc4)o3)c2)c1 was read as HUVEC prolif 384 55.0 and H69AR inhibit 17.4*.
Cc1cc(C)c(NC(=O)c2ccc[n+](Cc3ccc([N+](=O)[O-])cc3)c2)c(C)c1 was read as PTEN del growth 100.0 and bCat KO growth 91.6.
